The values that follow come from paper PMC8176629 (European journal of medicinal chemistry, 2021).

In assay [1] the test system is HIV-1NL4–3. Briefly: HIV-1/NL4–3 replication inhibition assay in MT-4 lymphocytes. It is filed as cell-based. The settings on record: for activity compared with 4 (EC50 0.019 μM): HIV-1NL4–3 infected MT-4 cell lines. The method in brief:
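MT-4 cells infected with HIV-1 NL4-3 at MOI 0.01 in the presence of test compound. Culture supernatants were harvested on day 4 post-infection, and p24 antigen was measured by capture ELISA. IC50 was taken as the concentration that inhibits NL4-3 replication by 50%.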

Assay [2] deals with HIV-1NL4–3. The settings on record: cited from earlier work.
The subject of another assay is NL4–3/V370A. The following applies: most prevalent bevirimat-resistant polymorphism; cited from earlier work.
[3] abbreviates: Human immunodeficiency virus 1, Lymphocyte, read-out: PIC50 (experimental).
Setting [4] is: Human immunodeficiency virus 1, MT4, 96 h.

“Also recorded” adds a separate entry of the source. Read-outs that look alike come from different tables or passages of the source.

Consider `C=C(C)[C@@H]1CC[C@]2(C(=O)O)CC[C@]3(C)[C@H](CC[C@@H]4[C@@]5(C)CC[C@H](OC(=O)CC(C)(C)C(=O)O)C(C)(C)[C@@H]5CC[C@]43C)[C@@H]12` [Compound 3, 3-O-(3′,3′-dimethylsuccinyl)betulinic acid, reference compound], for which the IC50 with HIV-1NL4–3 [1] (setting [3]) is 64.6 nM; with HIV-1NL4–3 [1] (setting [4]), 65 ± 1.9 nM.

As for `C=C(C)[C@@H]1CC[C@]2(C(=O)N3CCN(C(=O)/C=C/c4ccc5c(c4)OCO5)CC3)CC[C@]3(C)[C@H](CC[C@@H]4[C@@]5(C)CC[C@H](OC(=O)CC(C)(C)C(=O)O)C(C)(C)[C@@H]5CC[C@]43C)[C@@H]12` [Compound 4], the IC50 is 19.1 nM with HIV-1NL4–3 [1] (setting [3]) and 19 ± 5.4 nM in the assay on HIV-1NL4–3 [1] (setting [4]). Besides, in the assay with HIV-1NL4–3 [2], the “activity increase compared with 3 against NL4–3” value is “three-fold”. In the assay on NL4–3/V370A, the “activity increase compared with 3 against NL4–3/V370A” value was 51 fold.

Turning to `C=C(C)[C@@H]1CC[C@]2(C(=O)N3CCN(C(=O)/C=C/c4ccc(OC)c(OC)c4)CC3)CC[C@]3(C)[C@H](CC[C@@H]4[C@@]5(C)CC[C@H](OC(=O)CC(C)(C)C(=O)O)C(C)(C)[C@@H]5CC[C@]43C)[C@@H]12` [Compound 9b], the IC50 in the assay with HIV-1NL4–3 [1] (setting [3]) was 28.8 nM; with HIV-1NL4–3 [1] (setting [4]), 29 ± 9.3 nM.

Regarding `C=C(C)[C@@H]1CC[C@]2(C(=O)N3CCN(C(=O)/C=C/c4ccc(N(C)C)cc4)CC3)CC[C@]3(C)[C@H](CC[C@@H]4[C@@]5(C)CC[C@H](OC(=O)CC(C)(C)C(=O)O)C(C)(C)[C@@H]5CC[C@]43C)[C@@H]12` [Compound 9i, (E)-4-(28-(4-(3-(4-(dimethylamino)phenyl)acryloyl)piperazine-1-carbonyl)lup-20(29)-en-3β-oxy)-2,2-dimethyl-4-oxobutanoic acid], the “activity compared with 4 (EC50 0.019 μM)” value with HIV-1NL4–3 [1] is recorded as “improved or comparable activity; also recorded: improved or similar activity”. As to `C=C(C)[C@@H]1CC[C@]2(C(=O)N3CCN(C(=O)/C=C/c4ccc(OCOC)c(OCOC)c4)CC3)CC[C@]3(C)[C@H](CC[C@@H]4[C@@]5(C)CC[C@H](OC(=O)CC(C)(C)C(=O)O)C(C)(C)[C@@H]5CC[C@]43C)[C@@H]12` [Compound 9r], the figures for the IC50 in the assay on HIV-1NL4–3 [1] (setting [3]) and with HIV-1NL4–3 [1] (setting [4]) were 50.1 nM and 50 ± 21 nM, respectively. For `C=C(C)[C@@H]1CC[C@]2(C(=O)N3CCN(C(=O)/C=C/c4ccc(OCOC)c(OC)c4)CC3)CC[C@]3(C)[C@H](CC[C@@H]4[C@@]5(C)CC[C@H](OC(=O)CC(C)(C)C(=O)O)C(C)(C)[C@@H]5CC[C@]43C)[C@@H]12` [Compound 9t, (E)-4-(28-(4-(3-(3-methoxy-4-(methoxymethoxy)phenyl)acryloyl)piperazine-1-carbonyl)lup-20(29)-en-3β-oxy)-2,2-dimethyl-4-oxobutanoic acid], in the assay with HIV-1NL4–3 [1], the “activity compared with 4 (EC50 0.019 μM)” value is reported as “improved or comparable activity; also recorded: improved or similar activity”. `C=C(C)[C@@H]1CC[C@]2(C(=O)N3CCN(C(=O)/C=C/c4ccc(O)c(O)c4)CC3)CC[C@]3(C)[C@H](CC[C@@H]4[C@@]5(C)CC[C@H](OC(=O)CC(C)(C)C(=O)O)C(C)(C)[C@@H]5CC[C@]43C)[C@@H]12` [Compound 10a]: the IC50 with HIV-1NL4–3 [1] (setting [3]) is 28.2 nM; in the assay on HIV-1NL4–3 [1] (setting [4]) it was 28 ± 9.8 nM. As for `C=C(C)[C@@H]1CC[C@]2(C(=O)N3CCN(C(=O)/C=C/c4ccc(O)c(OC)c4)CC3)CC[C@]3(C)[C@H](CC[C@@H]4[C@@]5(C)CC[C@H](OC(=O)CC(C)(C)C(=O)O)C(C)(C)[C@@H]5CC[C@]43C)[C@@H]12` [Compound 10c, (E)-4-(28-(4-(3-(4-hydroxy-3-methoxyphenyl)acryloyl)piperazine-1-carbonyl)lup-20(29)-en-3β-oxy)-2,2-dimethyl-4-oxobutanoic acid], in the assay on HIV-1NL4–3 [1], the “activity compared with 4 (EC50 0.019 μM)” value was “improved or comparable activity; also recorded: improved or similar activity”.

In the case of `C=C(C)[C@@H]1CC[C@]2(C(=O)N3CCN(C(=O)CCc4ccc5c(c4)OCO5)CC3)CC[C@]3(C)[C@H](CC[C@@H]4[C@@]5(C)CC[C@H](OC(=O)CC(C)(C)C(=O)O)C(C)(C)[C@@H]5CC[C@]43C)[C@@H]12` [Compound 13m, 4-(28-(4-(3-(Benzo[d] [1,3]dioxol-5-yl)propanoyl)piperazine-1-carbonyl)lup-20(29)-en-3b-oxy)-2,2-dimethyl-4-oxobutanoic acid], the “activity compared with 4 (EC50 0.019 μM)” value in the assay with HIV-1NL4–3 [1] is given as “improved or comparable activity; also recorded: improved or similar activity”. For the molecule `C=C(C)[C@@H]1CC[C@]2(C(=O)OCCCOC(=O)/C=C/c3ccc(OC)cc3)CC[C@]3(C)[C@H](CC[C@@H]4[C@@]5(C)CC[C@H](OC(=O)CC(C)(C)C(=O)O)C(C)(C)[C@@H]5CC[C@]43C)[C@@H]12` [Compound 20a], the “fold less potent than 9e” value in the assay on HIV-1NL4–3 [1] (compared with piperazine-linked 9e) was 11 fold. With `C=C(C)[C@@H]1CC[C@]2(C(=O)N3CCN(CCCCC(=O)N4CCN(C(=O)/C=C/c5ccc6c(c5)OCO6)CC4)CC3)CC[C@]3(C)[C@H](CC[C@@H]4[C@@]5(C)CC[C@H](OC(=O)CC(C)(C)C(=O)O)C(C)(C)[C@@H]5CC[C@]43C)[C@@H]12` [Compound 31], in the assay with HIV-1NL4–3 [1] (setting [4]), the IC50 worked out at 12 ± 4.1 nM. For the molecule `C=C(C)[C@@H]1CC[C@]2(C(=O)N3CCN(CCCCC(=O)N4CCN(c5cc(NCc6ccccc6)ncn5)CC4)CC3)CC[C@]3(C)[C@H](CC[C@@H]4[C@@]5(C)CC[C@H](OC(=O)CC(C)(C)C(=O)O)C(C)(C)[C@@H]5CC[C@]43C)[C@@H]12` [Compound 32, 4-(28-(4-(5-(4-(6-(Benzylamino)pyrimidin-4-yl)piperazin-1-yl)-5-oxopentyl)piperazine-1-carbonyl)lup-20(29)-en-3β-oxy)-2,2-dimethyl-4-oxobutanoic acid], in the assay with HIV-1NL4–3 [1], the “activity compared with 4 (EC50 0.019 μM)” value was “improved or comparable activity; also recorded: improved or similar activity”.
